Converted amounts (≈) assume the structure as drawn. The source made the active and inactive calls. The calls are words filed in the database; no cut-off is given here.
Experiments:
[1] = test system: Candida tropicalis; assay: Antifungal activity against Candida tropicalis IBA 171 assessed as diameter of zone inhibition incubated for 24 hrs by CLSI disc diffusion method; type: functional
How it was run: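 Yeast disc diffusion on Mueller-Hinton agar supplemented with 2% glucose and 0.5 mg/L methylene blue. Compounds in DMSO. Yeasts subcultured on Sabouraud dextrose agar before testing. Zones read after 35 °C, 24 h.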

[2] = test system: Acinetobacter baumannii; assay: Antibacterial activity against Acinetobacter baumannii ATCC 19606 assessed as fold reduction of MIC in presence of efflux pump inhibitor PAbetaN incubated for 18 hrs by broth microdilution method; type: functional
How it was run: (§1)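 MICs determined with and without PAβN at 50 mg/L in Mueller-Hinton broth containing 1 mM MgSO₄. 2-fold serial dilutions per CLSI. Fold change taken from the paired MICs after 35 °C, 18 h.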

[3] = test system: Proteus mirabilis; assay: Antibacterial activity against Proteus mirabilis ATCC 12453 assessed as fold reduction of MIC in presence of efflux pump inhibitor PAbetaN incubated for 18 hrs by broth microdilution method; type: functional; how it was run: as §1
[4] = test system: Acinetobacter baumannii; assay: Antibacterial activity against Acinetobacter baumannii ATCC 19606 measured after 18 hrs by CLSI broth dilution method; type: functional; settings: ATCC 19606, 18 h
How it was run: (§2)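 Broth MIC in Mueller-Hinton II broth following CLSI, compounds dissolved in DMSO. Strains subcultured twice on tryptic soy agar before testing. Growth read after 35 °C, 18 h.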

[5] = test system: Klebsiella pneumoniae; settings: ATCC 13883
[6] = test system: Pichia kudriavzevii; assay: Antifungal activity against Candida krusei ATCC 6258 assessed as decrease in fungal cell growth at 0.78 to 12.5 mg/L incubated for 24 hrs by CLSI broth dilution method; type: functional; settings: ATCC 6258, 24 h
How it was run: (§3)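 Yeast broth dilution in RPMI 1640 with 2% glucose, compounds in DMSO. Yeasts pre-grown on Sabouraud dextrose agar. Growth read after 35 °C, 24 h.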

[7] = test system: Proteus mirabilis; assay: Antibacterial activity against Proteus mirabilis ATCC 12453 assessed as diameter of zone inhibition measured after 18 hrs by CLSI disc diffusion method; type: functional
How it was run: (§4)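 Disc diffusion on Mueller-Hinton II agar. Compounds dissolved in DMSO. Strains stored at -80 °C and subcultured twice on tryptic soy agar before testing. Inhibition zones read after 35 °C, 18 h.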

[8] = test system: Enterococcus faecium; assay: Antibacterial activity against Enterococcus faecium ATCC 6057 assessed as diameter of zone inhibition measured after 18 hrs by CLSI disc diffusion method; type: functional; how it was run: as §4
[9] = test system: Serratia marcescens; settings: ATCC 13880
[10] = test system: Bordetella bronchiseptica; assay: Antibacterial activity against Bordetella bronchiseptica ATCC 4617 assessed as diameter of zone inhibition measured after 18 hrs by CLSI disc diffusion method; type: functional; how it was run: as §4
[11] = test system: Bordetella bronchiseptica; assay: Antibacterial activity against Bordetella bronchiseptica ATCC 4617 measured after 18 hrs by CLSI broth dilution method; type: functional; settings: ATCC 4617, 18 h; how it was run: as §2
[12] = test system: Staphylococcus aureus; assay: Bactericidal activity against Staphylococcus aureus ATCC 6538P measured after 18 hrs by CLSI broth dilution method; type: functional
How it was run: (§5)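 Strains stored at -80 °C and subcultured twice on tryptic soy agar before testing. Compounds dissolved in DMSO. […] MBC then determined per CLSI recommendations.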

[13] = Dissociation constant, pKa2 of compound in 0.1 M NaOH by potentiometric analysis; type: physicochemical
[14] = test system: Serratia marcescens; assay: Antibacterial activity against Serratia marcescens ATCC 13880 assessed as fold reduction of MIC in presence of efflux pump inhibitor PAbetaN incubated for 18 hrs by broth microdilution method; type: functional; how it was run: as §1
[15] = test system: Candida parapsilosis; assay: Antifungal activity against Candida parapsilosis ATCC 22019 assessed as decrease in fungal cell growth at 0.78 to 12.5 mg/L incubated for 24 hrs by CLSI broth dilution method; type: functional; settings: Lodderomyces parapsilosis, ATCC 22019, 24 h; how it was run: as §3
[16] = test system: Staphylococcus epidermidis; assay: Bactericidal activity against Staphylococcus epidermidis ATCC 12228 measured after 18 hrs by CLSI broth dilution method; type: functional; settings: ATCC 12228, 18 h; how it was run: as §5
[17] = test system: Klebsiella pneumoniae; assay: Antibacterial activity against Klebsiella pneumoniae ATCC 13883 assessed as fold reduction of MIC in presence of efflux pump inhibitor PAbetaN incubated for 18 hrs by broth microdilution method; type: functional; how it was run: as §1
[18] = test system: Enterococcus faecalis; assay: Antibacterial activity against Enterococcus faecalis ATCC 29212 assessed as diameter of zone inhibition measured after 18 hrs by CLSI disc diffusion method; type: functional; how it was run: as §4
[19] = test system: Candida tropicalis; assay: Antifungal activity against Candida tropicalis IBA 171 assessed as decrease in fungal cell growth at 0.78 to 12.5 mg/L incubated for 24 hrs by CLSI broth dilution method; type: functional; settings: IBA 171, 24 h; how it was run: as §3
[20] = test system: Pseudomonas aeruginosa; assay: Antibacterial activity against Pseudomonas aeruginosa ATCC 27853 assessed as fold reduction of MIC in presence of efflux pump inhibitor PAbetaN incubated for 18 hrs microdilution method; type: functional; how it was run: as §1
[21] = test system: Klebsiella pneumoniae; assay: Inhibition of beta lactamase KPC-2 in Klebsiella pneumoniae 75 assessed as potentiation of ceftazidime-induced antibacterial activity by measuring ceftazidime MIC at 16 mg/L incubated for 18 hrs by broth dilution method (reference value: […] mg/L)
[22] = test system: Klebsiella pneumoniae; assay: Inhibition of beta lactamase SHV-12 in Klebsiella pneumoniae ATCC 700603 assessed as potentiation of ceftazidime-induced antibacterial activity by measuring ceftazidime MIC at 16 mg/L incubated for 18 hrs by broth dilution method (reference value: […] mg/L)
[23] = test system: Klebsiella pneumoniae; assay: Inhibition of beta lactamase KPC-3 in Klebsiella pneumoniae 83 assessed as potentiation of ceftazidime-induced antibacterial activity by measuring ceftazidime MIC at 16 mg/L incubated for 18 hrs by broth dilution method (reference value: >[…] mg/L)
[24] = test system: Klebsiella pneumoniae; assay: Inhibition of beta lactamase KPC-2 in Klebsiella pneumoniae 75 assessed as potentiation of meropenem-induced antibacterial activity by measuring meropenem MIC at 16 mg/L incubated for 18 hrs by broth dilution method (reference value: […] mg/L)
[25] = test system: Klebsiella pneumoniae; assay: Inhibition of beta lactamase KPC-3 in Klebsiella pneumoniae 81 assessed as potentiation of meropenem-induced antibacterial activity by measuring meropenem MIC at 16 mg/L incubated for 18 hrs by broth dilution method (reference value: […] mg/L)
[26] = Cytotoxicity against human MRC5 cells assessed as cell viability at 1 ug/ml incubated for 72 hrs by MTT assay; type: cell-based; settings: read-out: Activity
How it was run: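 MRC-5 pd30 human fibroblasts grown in MEM with 10% FBS, 2 mM L-glutamine, penicillin/streptomycin and 1% non-essential amino acids at 37 °C, 5% CO2. Exponentially growing cells trypsinized and seeded at 8×10^3 cells/well, then dosed 18 h later with 2-fold dilutions (0.5% DMSO final) for 72 h. MTT (1 mg/ml final) added for 1 h at 37 °C, formazan dissolved in DMSO, OD read at 570 nm. Four replicates, expressed as % viable versus control.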

Row | Structure (SMILES) | diameter of the inhibition zone (DIZ) [1] | fold change (FC) [2] | fold change (FC) [3] | MIC [4] | DIZ [5] | MIC [6] | diameter of the inhibition zone (DIZ) [7] | diameter of the inhibition zone (DIZ) [8] | DIZ [9] | diameter of the inhibition zone (DIZ) [10] | MIC [11] | fold change (FC) [14] | MIC [15] | fold change (FC) [17] | diameter of the inhibition zone (DIZ) [18] | MIC [19] | fold change (FC) [20] | MIC [21] | MIC [22] | MIC [23] | other results
1 | C[Si]1(C)OB(O)c2cc(B(O)O)cc(F)c21 | inactive | 4 | 4 | > 400 µg/mL | inactive | 50 µg/mL (≈ 208 µM) | inactive | 11 mm | inactive | inactive | > 400 µg/mL | 2 | 100 µg/mL (≈ 417 µM) | 8 | 12 mm | 400 µg/mL (≈ 1670 µM) | 2 | – | – | – | MBC [12]: 400 µg/mL (≈ 1670 µM); pKa [13]: 10.2; MBC [16]: 400 µg/mL (≈ 1670 µM)
2 | C[Si]1(C)OB(O)c2c(F)c(F)c(F)c(F)c21 | 13 mm | 4 | 2 | 400 µg/mL (≈ 1600 µM) | inactive | 200 µg/mL (≈ 800 µM) | 11 mm | 11 mm | inactive | 15 mm | 100 µg/mL (≈ 400 µM) | 4 | 50 µg/mL (≈ 200 µM) | 16 | 11 mm | 1.56 µg/mL (≈ 6.24 µM) | 16 | 64 µg/mL | 64 µg/mL | > 64 µg/mL | MIC [24]: 32 µg/mL; MIC [25]: 16 µg/mL
3 | C[Si]1(C)OB(O)c2c(F)c3c(c(F)c21)B(O)OC3 | inactive | 8 | 4 | 400 µg/mL (≈ 1480 µM) | inactive | > 400 µg/mL | inactive | 28 mm | inactive | inactive | 100 µg/mL (≈ 371 µM) | 16 | > 400 µg/mL | 16 | 28 mm | > 400 µg/mL | 8 | 64 µg/mL | 64 µg/mL | 64 µg/mL | pKa [13]: 7.8; MIC [24]: 32 µg/mL; MIC [25]: 16 µg/mL
4 | C[Si]1(C)OB(O)c2ccc(F)c(F)c21 | 12 mm | 4 | 2 | 200 µg/mL (≈ 934 µM) | inactive | 100 µg/mL (≈ 467 µM) | 12 mm | 18 mm | inactive | inactive | > 400 µg/mL | 8 | 12.5 µg/mL (≈ 58.4 µM) | 16 | inactive | 6.25 µg/mL (≈ 29.2 µM) | 32 | > 64 µg/mL | 32 µg/mL | > 64 µg/mL | viability at 72 h, 1 ug/ml [26]: 114%; MIC [24]: 32 µg/mL; MIC [25]: 8 µg/mL
5 | C[Si]1(C)OB(O)c2ccc(B(O)O)cc21 | inactive | 2 | 4 | > 400 µg/mL | inactive | 400 µg/mL (≈ 1800 µM) | inactive | 12 mm | inactive | inactive | > 400 µg/mL | 2 | 200 µg/mL (≈ 901 µM) | 4 | inactive | 200 µg/mL (≈ 901 µM) | 2 | 64 µg/mL | 64 µg/mL | 64 µg/mL | viability at 72 h, 1 ug/ml [26]: 117%; MBC [12]: 200 µg/mL (≈ 901 µM); MIC [24]: 16 µg/mL; MBC [16]: 100 µg/mL (≈ 451 µM); MIC [25]: 4 µg/mL
6 | C[Si]1(C)OB(O)c2ccc(Cl)cc21 | 15 mm | 16 | 4 | 400 µg/mL (≈ 1880 µM) | inactive | 25 µg/mL (≈ 118 µM) | inactive | 14 mm | inactive | 11 mm | 400 µg/mL (≈ 1880 µM) | 16 | 25 µg/mL (≈ 118 µM) | 32 | 17 mm | 6.25 µg/mL (≈ 29.4 µM) | 32 | – | – | – | MBC [12]: 400 µg/mL (≈ 1880 µM); MBC [16]: 50 µg/mL (≈ 235 µM)
